Data: ChEMBL document CHEMBL5058577, “EUbOPEN Chemogenomics Library 2 (Multiplex)” (2022)

Test system: U2OS
Assay: Multiplex assay against U2OS
Type: toxicity, cell-based
Details: human
Procedure, shortened: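 Live cells were stained at seeding with Hoechst33342, BioTracker Green Microtubule Cytoskeleton Dye, MitoTracker Red and Annexin V Alexa Fluor 680. Following compound addition, they were imaged on a CQ1 microscope at 37°C and 5% CO2 and gated by CellPathfinder machine learning into Hoechst high-intensity objects or normal cells, with normal cells split into healthy, pyknosed or fragmented nuclei and pyknosed cells into mitotic or apoptotic. Tubulin, mitochondrial-mass and membrane-permeability phenotypes are per cents of healthy-nucleus cells.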

[1] = 12 h, 1 µM, compound concentration 1 uM, replicate 1
[2] = 12 h, 1 µM, compound concentration 1 uM, replicate 2
[3] = 12 h, 10 µM, compound concentration 10 uM, replicate 1
[4] = 12 h, 10 µM, compound concentration 10 uM, replicate 2
[5] = 24 h, 1 µM, compound concentration 1 uM, replicate 1
[6] = 24 h, 1 µM, compound concentration 1 uM, replicate 2
[7] = 24 h, 10 µM, compound concentration 10 uM, replicate 1
[8] = 24 h, 10 µM, compound concentration 10 uM, replicate 2
[9] = 48 h, 1 µM, compound concentration 1 uM, replicate 1
[10] = 48 h, 1 µM, compound concentration 1 uM, replicate 2
[11] = 48 h, 10 µM, compound concentration 10 uM, replicate 1
[12] = 48 h, 10 µM, compound concentration 10 uM, replicate 2

Q: How did the “Population Apoptotic (%)” value [1] turn out when Cl.NCCc1ccc(O)c(O)c1 [DOPAMINE HYDROCHLORIDE] was run?
A: Its value is 100%.

Q: And the “Population Fragmented Nuclei (%)” value [1]?
A: The value was 23%.

Q: And the “Population Healthy Nuclei (%)” value [1]?
A: Its value is 67%.

Q: What about the “Population Hoechst High Intensity Objects (%)” value [1] of the same molecule?
A: Its value is 3%.

Q: And the “Population Membrane Permeable-Phenotype (%)” value [1]?
A: The value was 5%.

Q: What about the “Population Mitochondria Different-Phenotype (%)” value [1] of the same molecule?
A: The value was 1%.

Q: What about the “Population Mitotic Cells (%)” value [1] of the same molecule?
A: Its value is 0%.

Q: What about the “Population Normal (%)” value [1] of the same molecule?
A: Its value is 96%.

Q: What about the “Population Pyknosed Nuclei (%)” value [1] of the same molecule?
A: Its value is 9%.

Q: What about the “Population Tubulin-Different-Phenotype (%)” value [1] of the same molecule?
A: Its value is 2%.

Q: And the “Total Cell Count” value [1]?
A: Its value is 237.

Q: And the “Population Apoptotic (%)” value [2]?
A: Its value is 83%.

Q: And the “Population Fragmented Nuclei (%)” value [2]?
A: The value was 15%.

Q: And the “Population Healthy Nuclei (%)” value [2]?
A: Its value is 72%.

Q: What about the “Population Hoechst High Intensity Objects (%)” value [2] of the same molecule?
A: Its value is 1%.

Q: What about the “Population Membrane Permeable-Phenotype (%)” value [2] of the same molecule?
A: Its value is 8%.

Q: What about the “Population Mitochondria Different-Phenotype (%)” value [2] of the same molecule?
A: Its value is 2%.

Q: And the “Population Mitotic Cells (%)” value [2]?
A: The value was 16%.

Q: What about the “Population Normal (%)” value [2] of the same molecule?
A: The value was 98%.

Q: What about the “Population Pyknosed Nuclei (%)” value [2] of the same molecule?
A: The value was 11%.

Q: What about the “Population Tubulin-Different-Phenotype (%)” value [2] of the same molecule?
A: The value was 5%.

Q: And the “Total Cell Count” value [2]?
A: The value was 104.

Q: What about the “Population Apoptotic (%)” value [3] of the same molecule?
A: The value was 80%.

Q: And the “Population Fragmented Nuclei (%)” value [3]?
A: The value was 21%.

Q: And the “Population Healthy Nuclei (%)” value [3]?
A: The value was 65%.

Q: What about the “Population Hoechst High Intensity Objects (%)” value [3] of the same molecule?
A: The value was 3%.

Q: And the “Population Membrane Permeable-Phenotype (%)” value [3]?
A: Its value is 2%.

Q: What about the “Population Mitochondria Different-Phenotype (%)” value [3] of the same molecule?
A: Its value is 1%.

Q: What about the “Population Mitotic Cells (%)” value [3] of the same molecule?
A: Its value is 20%.

Q: And the “Population Normal (%)” value [3]?
A: Its value is 96%.

Q: And the “Population Pyknosed Nuclei (%)” value [3]?
A: Its value is 12%.

Q: And the “Population Tubulin-Different-Phenotype (%)” value [3]?
A: Its value is 1%.

Q: What about the “Total Cell Count” value [3] of the same molecule?
A: Its value is 204.

Q: And the “Population Apoptotic (%)” value [4]?
A: Its value is 75%.

Q: What about the “Population Fragmented Nuclei (%)” value [4] of the same molecule?
A: Its value is 18%.

Q: And the “Population Healthy Nuclei (%)” value [4]?
A: The value was 76%.

Q: And the “Population Hoechst High Intensity Objects (%)” value [4]?
A: The value was 0%.

Q: What about the “Population Membrane Permeable-Phenotype (%)” value [4] of the same molecule?
A: The value was 4%.

Q: What about the “Population Mitotic Cells (%)” value [4] of the same molecule?
A: Its value is 25%.

Q: What about the “Population Normal (%)” value [4] of the same molecule?
A: Its value is 100%.

Q: And the “Population Pyknosed Nuclei (%)” value [4]?
A: The value was 4%.

Q: And the “Total Cell Count” value [4]?
A: The value was 95.

Q: And the “Population Apoptotic (%)” value [5]?
A: The value was 90%.

Q: What about the “Population Fragmented Nuclei (%)” value [5] of the same molecule?
A: Its value is 18%.

Q: And the “Population Healthy Nuclei (%)” value [5]?
A: The value was 69%.

Q: And the “Population Hoechst High Intensity Objects (%)” value [5]?
A: The value was 4%.

Q: What about the “Population Membrane Permeable-Phenotype (%)” value [5] of the same molecule?
A: Its value is 7%.

Q: And the “Population Mitochondria Different-Phenotype (%)” value [5]?
A: Its value is 2%.

Q: And the “Population Mitotic Cells (%)” value [5]?
A: Its value is 10%.

Q: And the “Population Normal (%)” value [5]?
A: Its value is 95%.

Q: What about the “Population Pyknosed Nuclei (%)” value [5] of the same molecule?
A: Its value is 11%.

Q: What about the “Population Tubulin-Different-Phenotype (%)” value [5] of the same molecule?
A: Its value is 5%.

Q: What about the “Total Cell Count” value [5] of the same molecule?
A: Its value is 263.

Q: And the “Population Apoptotic (%)” value [6]?
A: Its value is 80%.

Q: What about the “Population Fragmented Nuclei (%)” value [6] of the same molecule?
A: Its value is 14%.

Q: What about the “Population Healthy Nuclei (%)” value [6] of the same molecule?
A: The value was 77%.

Q: And the “Population Hoechst High Intensity Objects (%)” value [6]?
A: The value was 1%.

Q: And the “Population Membrane Permeable-Phenotype (%)” value [6]?
A: The value was 4%.

Q: And the “Population Mitochondria Different-Phenotype (%)” value [6]?
A: Its value is 1%.

Q: And the “Population Mitotic Cells (%)” value [6]?
A: Its value is 20%.

Q: And the “Population Normal (%)” value [6]?
A: The value was 98%.

Q: And the “Population Pyknosed Nuclei (%)” value [6]?
A: Its value is 7%.

Q: What about the “Population Tubulin-Different-Phenotype (%)” value [6] of the same molecule?
A: The value was 2%.

Q: And the “Total Cell Count” value [6]?
A: The value was 132.

Q: And the “Population Apoptotic (%)” value [7]?
A: Its value is 92%.

Q: And the “Population Fragmented Nuclei (%)” value [7]?
A: The value was 18%.

Q: What about the “Population Healthy Nuclei (%)” value [7] of the same molecule?
A: The value was 70%.

Q: What about the “Population Hoechst High Intensity Objects (%)” value [7] of the same molecule?
A: Its value is 2%.

Q: And the “Population Membrane Permeable-Phenotype (%)” value [7]?
A: Its value is 4%.

Q: What about the “Population Mitochondria Different-Phenotype (%)” value [7] of the same molecule?
A: The value was 0%.

Q: What about the “Population Mitotic Cells (%)” value [7] of the same molecule?
A: The value was 8%.

Q: And the “Population Normal (%)” value [7]?
A: The value was 97%.

Q: What about the “Population Pyknosed Nuclei (%)” value [7] of the same molecule?
A: Its value is 10%.

Q: And the “Population Tubulin-Different-Phenotype (%)” value [7]?
A: The value was 1%.

Q: What about the “Total Cell Count” value [7] of the same molecule?
A: Its value is 245.

Q: And the “Population Apoptotic (%)” value [8]?
A: Its value is 87%.

Q: And the “Population Fragmented Nuclei (%)” value [8]?
A: Its value is 15%.

Q: And the “Population Healthy Nuclei (%)” value [8]?
A: The value was 77%.

Q: And the “Population Hoechst High Intensity Objects (%)” value [8]?
A: The value was 0%.

Q: And the “Population Membrane Permeable-Phenotype (%)” value [8]?
A: The value was 1%.

Q: And the “Population Mitotic Cells (%)” value [8]?
A: The value was 12%.

Q: And the “Population Normal (%)” value [8]?
A: The value was 99%.

Q: And the “Population Pyknosed Nuclei (%)” value [8]?
A: Its value is 7%.

Q: And the “Total Cell Count” value [8]?
A: Its value is 111.

Q: And the “Population Apoptotic (%)” value [9]?
A: The value was 90%.

Q: What about the “Population Fragmented Nuclei (%)” value [9] of the same molecule?
A: Its value is 17%.

Q: What about the “Population Healthy Nuclei (%)” value [9] of the same molecule?
A: The value was 70%.

Q: What about the “Population Hoechst High Intensity Objects (%)” value [9] of the same molecule?
A: Its value is 2%.

Q: What about the “Population Membrane Permeable-Phenotype (%)” value [9] of the same molecule?
A: The value was 5%.

Q: What about the “Population Mitochondria Different-Phenotype (%)” value [9] of the same molecule?
A: Its value is 3%.

Q: What about the “Population Mitotic Cells (%)” value [9] of the same molecule?
A: The value was 9%.

Q: What about the “Population Normal (%)” value [9] of the same molecule?
A: The value was 97%.

Q: And the “Population Pyknosed Nuclei (%)” value [9]?
A: Its value is 11%.

Q: What about the “Population Tubulin-Different-Phenotype (%)” value [9] of the same molecule?
A: The value was 4%.

Q: And the “Total Cell Count” value [9]?
A: The value was 363.

Q: What about the “Population Apoptotic (%)” value [10] of the same molecule?
A: Its value is 89%.

Q: What about the “Population Fragmented Nuclei (%)” value [10] of the same molecule?
A: The value was 14%.

Q: What about the “Population Healthy Nuclei (%)” value [10] of the same molecule?
A: Its value is 73%.

Q: And the “Population Membrane Permeable-Phenotype (%)” value [10]?
A: Its value is 7%.

Q: And the “Population Mitochondria Different-Phenotype (%)” value [10]?
A: Its value is 4%.

Q: What about the “Population Mitotic Cells (%)” value [10] of the same molecule?
A: The value was 10%.

Q: What about the “Population Tubulin-Different-Phenotype (%)” value [10] of the same molecule?
A: The value was 3%.

Q: What about the “Total Cell Count” value [10] of the same molecule?
A: The value was 172.

Q: What about the “Population Apoptotic (%)” value [11] of the same molecule?
A: The value was 85%.

Q: And the “Population Fragmented Nuclei (%)” value [11]?
A: The value was 18%.

Q: What about the “Population Healthy Nuclei (%)” value [11] of the same molecule?
A: The value was 66%.

Q: What about the “Population Hoechst High Intensity Objects (%)” value [11] of the same molecule?
A: The value was 2%.

Q: And the “Population Membrane Permeable-Phenotype (%)” value [11]?
A: Its value is 7%.

Q: And the “Population Mitochondria Different-Phenotype (%)” value [11]?
A: Its value is 3%.

Q: What about the “Population Mitotic Cells (%)” value [11] of the same molecule?
A: The value was 14%.

Q: And the “Population Normal (%)” value [11]?
A: Its value is 97%.

Q: What about the “Population Pyknosed Nuclei (%)” value [11] of the same molecule?
A: The value was 14%.

Q: What about the “Population Tubulin-Different-Phenotype (%)” value [11] of the same molecule?
A: Its value is 5%.

Q: What about the “Total Cell Count” value [11] of the same molecule?
A: Its value is 338.

Q: And the “Population Apoptotic (%)” value [12]?
A: The value was 100%.

Q: And the “Population Fragmented Nuclei (%)” value [12]?
A: The value was 14%.

Q: And the “Population Healthy Nuclei (%)” value [12]?
A: The value was 76%.

Q: And the “Population Hoechst High Intensity Objects (%)” value [12]?
A: Its value is 1%.

Q: What about the “Population Membrane Permeable-Phenotype (%)” value [12] of the same molecule?
A: The value was 2%.

Q: What about the “Population Mitochondria Different-Phenotype (%)” value [12] of the same molecule?
A: The value was 2%.

Q: And the “Population Mitotic Cells (%)” value [12]?
A: The value was 0%.

Q: What about the “Population Normal (%)” value [12] of the same molecule?
A: The value was 98%.

Q: What about the “Population Pyknosed Nuclei (%)” value [12] of the same molecule?
A: Its value is 8%.

Q: And the “Population Tubulin-Different-Phenotype (%)” value [12]?
A: The value was 2%.

Q: And the “Total Cell Count” value [12]?
A: The value was 179.
